Rows were chosen to be rich in hits. Some 2.3% of all compounds tested hit in one or more screens of this group.
GPR7 antag: human neuropeptides B/W receptor 1 antagonism | GPR7-expressing cells, fluorescence antagonist assay | 1.1% of 290,000 active | AID 1861 | inhibition, % at 4.4 µM | P48145; in the data active = inhibition above about 16%, passing the limit was not always enough;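 note: cells stimulated with the agonist NPW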
Target sequence (P48145 whole entry, looked up): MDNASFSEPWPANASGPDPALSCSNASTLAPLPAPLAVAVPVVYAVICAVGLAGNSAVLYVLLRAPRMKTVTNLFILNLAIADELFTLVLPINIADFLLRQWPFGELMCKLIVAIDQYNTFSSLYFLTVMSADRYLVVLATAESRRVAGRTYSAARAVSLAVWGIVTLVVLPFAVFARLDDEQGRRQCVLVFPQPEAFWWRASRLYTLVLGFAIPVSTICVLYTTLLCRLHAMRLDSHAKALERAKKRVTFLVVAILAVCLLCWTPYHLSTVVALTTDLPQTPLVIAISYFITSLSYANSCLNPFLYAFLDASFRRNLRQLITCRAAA
pCIP destab: compounds decreasing mouse p/CIP protein stability | F442A p/CIP-EGFP cells, EGFP fluorescence, 16 h | decrease of EGFP signal, % at 10 µM | 0.01% of 290,000 active;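 active = EGFP signal decrease of at least 30% at 10 µM or well 3 SD below plate mean, unless failing retest; inactive = the rest, including hits failing retest or dose response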
CHT inh: inhibits the human high affinity choline transporter; Q9GZV3; CHT-expressing cells, membrane potential dye, choline response; stronger effect = lower value; 0.86% of 310,000 active; AID 488975; B-score at 10 µM;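 active = B-score over 3 SD under the library average, and starting fluorescence ratio not unusually high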;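 note: choline stimulus applied at its EC90 after an EC20 pre-addition; B-score computed on integrated fluorescence ratio after choline addition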
T cell HTS: modulates CD8 T cell binding to vesicles | 2C CD8+ T cell-vesicle binding, flow cytometry; stronger effect = lower value | response (vesicle binding), % at 7 µM | 0.068% of 330,000 active | AID 2052;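 active = response, share of CD8 T cells binding vesicles, and their 90th percentile fluorescence all below set limits, cut at about 80% in these data, passing the limit was not always enough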;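 note: values below 100% mean blocked vesicle binding to the CD8+ T cells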
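Read-out – percent CD8+ FL2 mean versus row control · System – murine 2C transgenic CD8+ T lymphocytes · Times – 1.5 h cell–vesicle binding at 37 °C, then 20 min icy labelling · Control set – naked vesicles low, QL9 vesicles with vehicle high · Detection – cytometric PE anti-B7-1 and Alexa647 anti-CD8 signals after 1% paraformaldehyde fixation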
CHT allo act: human CHT allosteric activation. CHT-expressing cells, membrane potential dye, choline EC20; stronger effect = higher value; LV-AA mutant CHT in HEK293 cells. AID 488977. 0.49% of 310,000 active. Q9GZV3. B-score at 10 µM;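 active = initial fluorescence not abnormally high and integrated response B-score, plate-corrected, over 3 SD above library mean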
Pemphigus Ab inh: inhibitors of pemphigus antibody binding to human desmoglein-3; AID 588358; binding (percent of control), % at 10 µM; P32926; 0.48% of 310,000 active; DSG3-coupled beads, scFv-anti-DSG3-GFP binding, flow cytometry; stronger effect = lower value;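 active = binding more than 3 SD below its plate's average and above zero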;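 note: hits lower antibody fragment binding to DSG3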
GPR7 antag cf: confirmation of human GPR7 antagonists. shares compounds with GPR7 antag. GPR7-expressing cells, calcium fluorescence antagonist mode. inhibition, % at 4.4 µM. 52% of 2,400 active; in the data active = inhibition above about 24%;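 note: stimulated with the GPR7 agonist NPW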
MCHR1 antag: MCHR1 (human) antagonism in GPR7 counter-screen | shares compounds with GPR7 antag | MCHR1-expressing cells, fluorescence antagonist assay | inhibition, % at 4.4 µM | 62% of 2,400 active; in the data active = inhibition above about 22%
CHT block conf: human CHT inhibition, confirmatory screen. CHT-expressing cells, choline membrane potential dye; LV-to-AA substituted CHT, HEK293 cells. 70% of 2,400 active. shares compounds with CHT inh. CHT activity remaining % of control (stronger effect = lower value), % at 10 µM;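 active = choline transporter activity left, mean of duplicates at 10 µM, below buffer-only control mean minus 3 SD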;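 note: depolarization triggered by choline at its EC90 following an EC20 pre-addition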
HEK293 CHT ctr: CHT inhibitor counter-screen hit in parental HEK293 cells. shares compounds with CHT inh. membrane potential dye, choline response; active = decrease or increase beyond buffer ±3SD. membrane potential ratio readout (active if shifted either direction beyond buffer ±3SD; no single direction) at 10 µM. 4% of 2,400 active;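 note: parental cells lack the transporter so any hit is non-specific; ratio is peak minus trough fluorescence over baseline after EC90 choline challenge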
CHT act confirm: confirmation of human choline transporter (CHT) activators; CHT-expressing cells, membrane potential dye fluorescence (FDSS); % of choline EC20–EC90 response window; HEK293 expressing CHT LV-AA mutant; choline added at its EC20; activation, % at 10 µM; 91% of 2,500 active; AID 504833; shares compounds with CHT allo act;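 active = primary screen active, with duplicate mean activation above negative control mean plus 3 SD, cut at about 11% in these data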
HEK293 MP dye: activity in parental HEK293 cells lacking CHT. 62% of 2,500 active. membrane potential dye fluorescence (FDSS); measured after EC20 choline addition. ratio readout change at 10 µM, hits read low. shares compounds with CHT allo act;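 active = duplicate-averaged ratio beyond 3 SD from buffer wells, up or down, though filed actives are nearly all decreases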
Each line names hits and unclear results; the compound was inactive in the other large screens (follow-up assays come after a bar, where shown).

CC(=O)c1ccc2ccccc2c1OC(=O)c1ccncc1	none (no result: GPR7 antag, pCIP destab, CHT inh, T cell HTS, CHT allo act)
Cc1ccc(NS(=O)(=O)c2ccc(C(=O)NCC(c3ccco3)N(C)C)cc2)cc1 (centres undefined)	GPR7 antag 34 | GPR7 antag cf 52 | MCHR1 antag 43
Cc1c(NC(=O)c2cc3ccccc3o2)cccc1-n1cnnn1	none (no result: GPR7 antag, pCIP destab, CHT inh, T cell HTS, CHT allo act)
CCOC(=O)N1CCC(n2c(SCC(=O)NCCc3ccc(S(N)(=O)=O)cc3)nc3ccccc3c2=O)CC1	GPR7 antag 43, CHT allo act 15 | GPR7 antag cf inactive | MCHR1 antag inactive | CHT act confirm 35 | HEK293 MP dye -21
O=C(C1CCCCC1)N1C[C@@H](O)[C@H](n2cc(-c3ccc(F)cc3)nn2)C[C@@H]1c1ccccc1	none (no result: GPR7 antag, pCIP destab, CHT inh, T cell HTS, CHT allo act)
O=C(c1cccc(C(F)(F)F)c1)C1CCCN(Cc2cccn2-c2ncccn2)C1 (centres undefined)	GPR7 antag 21, CHT allo act 9.2 | GPR7 antag cf 34 | MCHR1 antag 35 | CHT act confirm 25 | HEK293 MP dye inactive
Cn1c(=O)c(NCCO)c2c3c(cccc31)C(=O)c1ccccc1-2	GPR7 antag 61.5 | GPR7 antag cf 59.5 | MCHR1 antag 81.8
N#CC1(NC(=O)COC(=O)Cc2c[nH]c3ccccc23)CCCCC1	none (no result: GPR7 antag, pCIP destab, CHT inh, T cell HTS, CHT allo act)
CCOC(=O)C1=C(COC(=O)CNS(=O)(=O)c2c(F)cc(F)cc2Br)NC(=O)NC1C (centres undefined)	none (no result: GPR7 antag, pCIP destab, CHT inh, T cell HTS, CHT allo act)
N=c1n(CCN2CCCCC2)c2ccccc2n1CC(O)c1cccc(Br)c1 (centres undefined)	GPR7 antag 25, CHT allo act 11 | GPR7 antag cf 48 | MCHR1 antag 43 | CHT act confirm 37 | HEK293 MP dye inactive
Cc1cc(C)c(S(=O)(=O)N2CCN(C(=O)c3ccc(-n4nc(C)c(Cl)c4C)cc3)CC2)c(C)c1	none (no result: GPR7 antag, pCIP destab, CHT inh, T cell HTS, CHT allo act)
Cc1nn(C(C)C)c(C)c1[C@@H]1C[C@H]2CN(Cc3cccc(Cl)c3)C(=O)[C@]23CCCN13	none
C[C@@H]1CN([C@@H](C)CO)C(=O)CCCn2nncc2CO[C@H]1CN(C)Cc1cccnc1	none (no result: GPR7 antag, pCIP destab, CHT inh, T cell HTS, CHT allo act)
O=C(CCCO)c1ccc2c(c1)OCCO2	none
CCn1c(CN2CCC(C)CC2)nc2cc(S(=O)(=O)N3CCCCC3)ccc21	none (no result: GPR7 antag, pCIP destab, CHT inh, T cell HTS, CHT allo act)
CCOC(=O)N1CCN(Cc2cn[nH]c2-c2cccc3ccccc23)CC1	none
Fc1ccc(-c2csc3[n+]2CCS3)cc1	none (no result: Pemphigus Ab inh)
CCCOc1ccc(C(=O)NNC(=S)NC(=O)c2ccccc2)cc1	GPR7 antag 42, CHT inh -6.6 | GPR7 antag cf 60 | MCHR1 antag 62 | CHT block conf 55% | HEK293 CHT ctr inactive
Clc1ccc(-c2c[n+](Cc3ccc(Cl)cc3Cl)c3n2CCCCC3)cc1	GPR7 antag 23, CHT allo act 28 (no result: Pemphigus Ab inh) | GPR7 antag cf 26 | MCHR1 antag 27 | CHT act confirm 67 | HEK293 MP dye inactive
COc1ccc(-c2noc(CN3CCCCC3c3nccn3C)n2)cc1 (centres undefined)	GPR7 antag 41, CHT allo act 11 | GPR7 antag cf 35 | MCHR1 antag inactive | CHT act confirm 49 | HEK293 MP dye inactive
O=C(NNC(=S)Nc1cccc(C(F)(F)F)c1)c1ccccc1Cl	CHT inh -5.8 | CHT block conf inactive | HEK293 CHT ctr inactive
COc1ccc(C(CNC(=O)c2ccc(-c3cccc(C(F)(F)F)c3)o2)N2CCOCC2)cc1 (centres undefined)	none (no result: GPR7 antag, pCIP destab)
COc1ccc(-c2nnc(SC(C)C(=O)NCc3ccc4c(c3)OCO4)n2Cc2ccco2)cc1 (centres undefined)	GPR7 antag 48, CHT allo act 16 | GPR7 antag cf 39 | MCHR1 antag 23 | CHT act confirm 62 | HEK293 MP dye inactive
O=[N+]([O-])c1ccc(-c2csc3[n+]2CCS3)cc1	GPR7 antag 29, CHT allo act 8.9 | GPR7 antag cf inactive | MCHR1 antag inactive | CHT act confirm 74 | HEK293 MP dye -69
CCCCN(CC(=O)Nc1c(C)cccc1CC)C(=O)SCC	GPR7 antag 36, CHT allo act 9.1 | GPR7 antag cf 39 | MCHR1 antag 30 | CHT act confirm 13 | HEK293 MP dye inactive
O=C(c1nn(Cc2ccccc2)c(=O)c2ccccc12)N1CCN(c2ccccn2)CC1	GPR7 antag 30, CHT allo act 7.6 (no result: Pemphigus Ab inh) | GPR7 antag cf 32 | MCHR1 antag 27 | CHT act confirm 26 | HEK293 MP dye inactive
COc1cc(C(=O)N(C)C2CCCCC2)cc(OC)c1OC	none (no result: GPR7 antag, pCIP destab, CHT inh, T cell HTS, CHT allo act)
COc1ccc(CCn2c(SCCN3CCCCC3)nc3ccccc3c2=O)cc1OC	GPR7 antag 36, CHT allo act 7.4 | GPR7 antag cf 30 | MCHR1 antag 35 | CHT act confirm 56 | HEK293 MP dye -60
CCCC(c1nnnn1Cc1ccco1)N1CCN(c2cc(Cl)ccc2C)CC1 (centres undefined)	GPR7 antag 26, CHT allo act 6.7 | GPR7 antag cf 35 | MCHR1 antag 50 | CHT act confirm 35 | HEK293 MP dye inactive
C=CCn1c(C)c(C(C)=O)c(N2CCCC2)nc1=S	none

Source: PubChem (several laboratories)
